ChEMBL document CHEMBL3593222, “6-Phenoxy-2-phenylbenzoxazoles, novel inhibitors of receptor for advanced glycation end products (RAGE)” (Bioorg Med Chem, 2015)
The source made the active and inactive calls. No cut-off for these calls is given here.

Tests used:
[1] = tested on: HT-22; test: (§1) Cytotoxicity against mouse HT22 cells assessed as cell viability at 10 uM after 18 hrs by MTT assay; type: cell-based; settings: ht-22, 18 h, 10 µM
Procedure, shortened: (§2)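 HT22 cells were grown in DMEM with 10% FBS and penicillin/streptomycin at 37 °C in 5% CO2, and seeded at 5000 cells/well. Next day they were exposed to 10 µM compound for 18 h. MTT was then added for 3 h, formazan dissolved in acidic 2-propanol, and OD read at 570 nm. Viability is blank-corrected absorbance relative to control. Run in triplicate.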

[2] = molecular target: Advanced glycosylation end product-specific receptor (Homo sapiens) (UniProt Q15109); test: Inhibition of human RAGE-amyloid beta-42 interaction at 4 uM preincubated for 30 mins measured after 1 hr by FRET assay relative to control
Procedure, shortened: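 Biotinylated human RAGE (2.5 µg) was premixed with 200 ng Cy3-streptavidin in PBS for 30 min at rt. Aβ42-FITC (50 µL of 40 nM) and compound (50 µL of 4 µM) were then added, in 200 µL final volume with 0.1% DMSO. Fluorescence was read 1 h later. FRET efficiency was computed from donor emission with and without acceptor, and percent inhibition was taken against vehicle. Triplicate.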

[3] = tested on: HT-22; test: Neuroprotective activity in mouse HT22 cells assessed as inhibition of amyloid beta-induced cytotoxicity by measuring cell viability at 10 uM after 18 hrs by MTT assay; type: functional; settings: HT-22, 18 h
Procedure, shortened: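 Aβ peptide was pretreated in HFIP, dried to a film, redissolved in DMSO, and aggregated at 200 µM in PBS for 24 h at 4 °C. HT22 cells (5000/well) were exposed the next day to 2 µM aggregated Aβ plus 10 µM compound for 18 h. Viability was read by MTT at 570 nm, and percent inhibition was calculated against Aβ with vehicle. Triplicate.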

[4] = as §1; type: cell-based, HT-22; settings: HT22 cells, read-out: Activity; procedure, shortened: as §2
[5] = Solubility of the compound in water; type: physicochemical; settings: buffer
[6] = tested on: Mus musculus; test: Toxicity in APPsw/PS1 transgenic mouse at 50 mg/kg, po administered every 2 days for 4 weeks; type: organism-based; settings: in vivo
[7] = tested on: Mus musculus; test: Antialzheimer activity in APPsw/PS1 transgenic mouse assessed as reduction of total amyloid beta 1-40 level in brain homogenates at 50 mg/kg, po administered every 2 days for 4 weeks by ELISA; type: functional, organism-based
Procedure, shortened: (§3)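 Male APPsw/PS1 mice, 34 weeks old (n = 4–5), dosed by gavage at 50 mg/kg every 2 days for 4 weeks. Total Aβ1–40 and Aβ1–42 were measured by ELISA kit. Results given as mean ± SD.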

[8] = tested on: Mus musculus; test: Antialzheimer activity in APPsw/PS1 transgenic mouse assessed as reduction of total amyloid beta 1-42 level in brain homogenates at 50 mg/kg, po administered every 2 days for 4 weeks by ELISA; type: functional, organism-based; procedure, shortened: as §3
[9] = tested on: Mus musculus; test: Antialzheimer activity in APPsw/PS1 transgenic mouse assessed as reduction of total amyloid beta 1-42 level in brain homogenates at 50 mg/kg, po administered every 2 days for 4 weeks by ELISA
[10] = tested on: Mus musculus; test: Antialzheimer activity in APPsw/PS1 transgenic mouse assessed as reduction of total amyloid beta 1-40 level in brain homogenates at 50 mg/kg, po administered every 2 days for 4 weeks by ELISA

Sequence of Advanced glycosylation end product-specific receptor (Homo sapiens) (Q15109 whole entry): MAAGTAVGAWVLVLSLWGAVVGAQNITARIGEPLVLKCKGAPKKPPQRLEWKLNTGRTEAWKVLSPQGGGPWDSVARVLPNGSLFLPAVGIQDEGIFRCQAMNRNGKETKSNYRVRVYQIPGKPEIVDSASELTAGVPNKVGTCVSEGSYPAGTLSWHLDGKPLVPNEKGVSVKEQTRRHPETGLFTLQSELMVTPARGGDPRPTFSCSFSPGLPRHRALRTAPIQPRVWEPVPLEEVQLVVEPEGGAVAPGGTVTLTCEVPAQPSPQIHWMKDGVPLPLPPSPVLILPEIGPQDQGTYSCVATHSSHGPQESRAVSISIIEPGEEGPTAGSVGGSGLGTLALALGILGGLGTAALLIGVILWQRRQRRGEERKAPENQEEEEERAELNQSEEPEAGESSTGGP

inhibition [2] | solubility [5] | SMILES | Activity [1] | inhibition at 10 µM [3] [%] | viability at 18 h, 10 µM [4] [%] | Activity [6] | Activity [7] | Activity [8] | Activity [9] | Activity [10]
24.6% |  | CC(C)(C)OC(=O)N1CCN(CCOc2ccc(-c3nc4ccc(Oc5ccc(Cl)cc5)cc4o3)cc2)CC1 | Non-toxic | 50.6 |  |  |  |  |  | 
40% |  | CC(C)(C)OC(=O)N1CCN(CCCOc2ccc(-c3nc4ccc(Oc5ccc(Cl)cc5)cc4o3)cc2)CC1 | Non-toxic | 65 |  | Non-toxic | Active | Active | Active | Active
21% |  | CC(C)(C)OC(=O)N1CCN(CCCOc2ccc(-c3nc4ccc(Oc5ccc(F)cc5)cc4o3)cc2)CC1 |  | 62.3 | 15.2 |  |  |  |  | 
22.8% |  | CC(C)(C)OC(=O)N1CCN(CCCOc2ccc(-c3nc4ccc(Oc5cccc(C(F)(F)F)c5)cc4o3)cc2)CC1 | Non-toxic | 56.2 |  |  |  |  |  | 

Second part, the compound before the results:

SMILES | inhibition [2] | solubility [5] | Activity [1] | inhibition at 10 µM [3] [%] | viability at 18 h, 10 µM [4] [%] | Activity [6] | Activity [7] | Activity [8] | Activity [9] | Activity [10]
Clc1ccc(Oc2ccc3nc(-c4ccc(OCC5CCN(Cc6ccccc6)CC5)cc4)oc3c2)cc1 | 5.1% | Insoluble |  |  | 82.4 |  |  |  |  | 
Clc1ccc(Oc2ccc3nc(-c4ccc(OCCCN5CCN(c6ncccn6)CC5)cc4)oc3c2)cc1 | 25.1% | Insoluble |  |  | 25.1 |  |  |  |  | 
CC(C)OC(=O)N1CCN(CCCOc2ccc(-c3nc4ccc(Oc5ccc(Cl)cc5)cc4o3)cc2)CC1 | 25.9% |  | Non-toxic | 54.4 |  |  |  |  |  | 
Clc1ccc(Oc2ccc3nc(-c4ccc(OCCCN5CCN(c6ccccc6)CC5)cc4)oc3c2)cc1 | inactive | Insoluble | Non-toxic |  |  |  |  |  |  | 
Clc1ccc(Oc2ccc3nc(-c4ccc(OCCCN5CCC(c6ccccc6)CC5)cc4)oc3c2)cc1 | inactive | Insoluble | Non-toxic |  |  |  |  |  |  | 
